Tests used:
[1] = target: T1, Angiotensin-converting enzyme (Rattus norvegicus) (UniProt P47820); test: Change in mean arterial blood pressure (MABP) after 20 mg/kg (po) dosage in Aorta-Coated renal hypertensive rat at 2.0 h; format: functional, organism-based; design: dose 20 mg/kg
T1 sequence (whole entry): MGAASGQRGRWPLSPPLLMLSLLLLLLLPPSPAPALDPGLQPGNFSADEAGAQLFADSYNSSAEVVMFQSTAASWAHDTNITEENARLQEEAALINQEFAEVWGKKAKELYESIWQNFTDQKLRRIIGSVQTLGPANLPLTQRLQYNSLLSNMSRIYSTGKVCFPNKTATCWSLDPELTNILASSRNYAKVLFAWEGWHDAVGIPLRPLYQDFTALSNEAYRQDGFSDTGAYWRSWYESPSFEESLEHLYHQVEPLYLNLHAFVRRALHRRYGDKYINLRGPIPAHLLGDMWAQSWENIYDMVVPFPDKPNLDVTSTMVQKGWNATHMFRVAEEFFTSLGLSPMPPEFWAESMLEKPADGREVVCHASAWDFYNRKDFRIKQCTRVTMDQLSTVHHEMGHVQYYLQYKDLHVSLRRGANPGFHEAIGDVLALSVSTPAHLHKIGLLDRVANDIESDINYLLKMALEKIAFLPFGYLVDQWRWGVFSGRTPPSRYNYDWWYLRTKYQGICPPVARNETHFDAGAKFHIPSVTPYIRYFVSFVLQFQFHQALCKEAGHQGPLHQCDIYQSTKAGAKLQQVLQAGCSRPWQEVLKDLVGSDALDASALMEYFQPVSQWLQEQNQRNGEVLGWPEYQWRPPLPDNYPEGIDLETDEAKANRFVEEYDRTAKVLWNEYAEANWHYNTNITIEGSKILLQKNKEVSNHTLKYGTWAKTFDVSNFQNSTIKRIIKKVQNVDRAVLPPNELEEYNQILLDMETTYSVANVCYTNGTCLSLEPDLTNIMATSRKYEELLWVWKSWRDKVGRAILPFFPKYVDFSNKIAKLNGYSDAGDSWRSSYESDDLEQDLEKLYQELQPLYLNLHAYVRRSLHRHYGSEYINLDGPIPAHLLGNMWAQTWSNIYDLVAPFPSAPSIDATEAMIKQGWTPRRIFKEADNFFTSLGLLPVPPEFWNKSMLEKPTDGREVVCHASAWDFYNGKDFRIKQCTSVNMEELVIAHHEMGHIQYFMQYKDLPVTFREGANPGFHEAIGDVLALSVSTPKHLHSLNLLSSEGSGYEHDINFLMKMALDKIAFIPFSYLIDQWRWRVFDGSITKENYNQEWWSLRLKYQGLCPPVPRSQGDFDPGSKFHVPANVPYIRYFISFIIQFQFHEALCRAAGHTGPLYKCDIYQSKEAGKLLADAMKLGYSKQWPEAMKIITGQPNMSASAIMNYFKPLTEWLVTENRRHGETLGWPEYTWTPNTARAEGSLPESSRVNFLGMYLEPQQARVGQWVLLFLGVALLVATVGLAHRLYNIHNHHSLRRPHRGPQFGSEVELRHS
Method in brief: (§1)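 Oral gavage to conscious, unrestrained rats made hypertensive by complete aortic ligation between the renal artery origins; only rats with MABP ≥150 mmHg on days 4–6 after coarctation used. Vehicle: ethanol, polyethylene glycol, Tween-80, diluted with saline. Direct arterial pressure via indwelling carotid cannula implanted 24 h earlier; change vs vehicle controls, means ± standard error, unpaired Student's t test.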

[2] = target: T1, Angiotensin-converting enzyme (Rattus norvegicus); test: (§2) Change in mean arterial blood pressure (MABP) after 20 mg/kg (po) dosage in Aorta-Coated renal hypertensive rat at 0.5 h; format: functional, organism-based; design: dose 20 mg/kg; method in brief: as §1
Rattus norvegicus = test: as §2; format: functional; method in brief: as §1

CC(=O)SC(CC(=O)N1CCCC1C(=O)O)C(=O)c1ccc(Br)cc1 (stereo not given)
Delta MABP [1]: -10.4 mmHg
Delta MABP [2]: -18.3 mmHg

O=C(c1ccc(Br)cc1)C(S)CC(=O)N1CCCC1C(=O)O (stereo not given)
Delta MABP [1]: -12 mmHg
Delta MABP [2]: -8.8 mmHg

CC(=O)S[C@@H](C(=O)c1ccccc1)[C@@H](C)C(=O)N1CCC[C@H]1C(=O)O
Delta MABP [1]: -17.1 mmHg
Delta MABP [2]: -22.4 mmHg

CC(=O)S[C@H](C(=O)c1ccc(Br)cc1)[C@@H](C)C(=O)N1CCC[C@H]1C(=O)O
Delta MABP [1]: -26.7 mmHg
Delta MABP [2]: -23.5 mmHg

CC(=O)SC(CC(=O)N1CCCC1C(=O)O)C(=O)c1ccc(F)cc1 (stereo not given)
Delta MABP [1]: -14.7 mmHg
Delta MABP [2]: -15.8 mmHg

O=C(SC(CC(=O)N1CCCC1C(=O)O)C(=O)c1ccccc1)c1ccccc1 (stereo not given)
Delta MABP [1]: -22.7 mmHg
Delta MABP [2]: -1 mmHg

COc1ccc(C(=O)C(CC(=O)N2CCCC2C(=O)O)SC(C)=O)cc1F (stereo not given)
Delta MABP [1]: -11 mmHg
Delta MABP [2]: -12.7 mmHg

CC(=O)SC(CC(=O)N1CCCC1C(=O)O)C(=O)c1ccc(C(C)(C)C)cc1 (stereo not given)
Delta MABP [1]: -19.2 mmHg
Delta MABP [2]: -30 mmHg

CC(=O)SC(CC(=O)N1CCCC1C(=O)O)C(=O)c1cccc(C(F)(F)F)c1 (stereo not given)
Delta MABP [1]: -0.83 mmHg
Delta MABP [2]: -17.5 mmHg

O=C(SC(CC(=O)N1CCCC1C(=O)O)C(=O)c1ccc(Br)cc1)c1ccccc1 (stereo not given)
Delta MABP [1]: -14.3 mmHg
Delta MABP [2]: -10 mmHg

CC(=O)S[C@@H](C(=O)c1cccc(F)c1)[C@@H](C)C(=O)N1CCC[C@H]1C(=O)O
Delta MABP [2]: -17.5 mmHg

CC(=O)SC(CC(=O)N1CCCC1C(=O)O)C(=O)c1cccc(F)c1 (stereo not given)
Delta MABP [1]: -5.43 mmHg
Delta MABP [2]: -17 mmHg

O=C(SC(CC(=O)N1CCCC1C(=O)O)C(=O)c1ccc(F)cc1)c1ccccc1 (stereo not given)
Delta MABP [1]: -6.5 mmHg
Delta MABP [2]: -12 mmHg

CC(=O)SC(CC(=O)N1CCCC1C(=O)O)C(=O)c1ccc2c(c1)CCC2 (stereo not given)
Delta MABP [1]: -30 mmHg
Delta MABP [2]: -18.5 mmHg

CC(=O)S[C@@H](C(=O)c1ccc(Br)cc1)[C@@H](C)C(=O)N1CCC[C@H]1C(=O)O
Delta MABP [1]: -31.3 mmHg
Delta MABP [2]: -27.1 mmHg

C[C@H](CS)C(=O)N1CCC[C@H]1C(=O)O
Delta MABP [1]: -21.7 mmHg
Delta MABP [2]: -27.7 mmHg

CC(=O)S[C@H](C(=O)c1cccc(F)c1)[C@@H](C)C(=O)N1CCC[C@H]1C(=O)O
Delta MABP [1]: -28 mmHg
Delta MABP [2]: -24.8 mmHg

CC(=O)SC(C(=O)c1ccc(Cl)cc1)C(C)C(=O)N1CCCC1C(=O)O (stereo not given)
Delta MABP [1]: -30.5 mmHg
Delta MABP [2]: -24 mmHg

CC(=O)SC(CC(=O)N1CCCC1C(=O)O)C(=O)c1ccc(Cl)cc1 (stereo not given)
Delta MABP [1]: -11.7 mmHg
Delta MABP (Rattus norvegicus): -17.33 mmHg

O=C(SC(CC(=O)N1CCCC1C(=O)O)C(=O)c1cccc(F)c1)c1ccccc1 (stereo not given)
Delta MABP [1]: 3.75 mmHg
Delta MABP [2]: -41 mmHg

CC(=O)SC(CC(=O)N1CCCC1C(=O)O)C(=O)c1ccccc1 (stereo not given)
Delta MABP [1]: -5.25 mmHg
Delta MABP (Rattus norvegicus): -19.2 mmHg

CC(=O)S[C@H](C(=O)c1ccccc1)[C@@H](C)C(=O)N1CCC[C@H]1C(=O)O
Delta MABP [1]: -23.2 mmHg
Delta MABP [2]: -23 mmHg

CC(=O)SC(CC(=O)N1CCCC1C(=O)O)C(=O)c1ccc2ccccc2c1 (stereo not given)
Delta MABP [1]: -6.67 mmHg
Delta MABP [2]: -17.3 mmHg
